# Screens: PubChem, several laboratories
# Hits are enriched below; roughly 2% of the tested compounds scored in any of these assays.
# NR2E3 ag-1: inhibitors of NR2E3-RetCOR corepressor binding, primary screen, NR2E3 agonist project, biochemical, TR-FRET, GST-NR2E3, biotin-RetCOR; Photoreceptor-specific nuclear receptor (Homo sapiens), Q9Y5X4; 1536-well; inhibition of corepressor binding, % at 4.78 µM; 320,000 tested, 0.12% active; AID 2300, 2010;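 active = percent inhibition above the cutoff of mean plus 3 SD of all tested compounds, set per screening campaign, cut at about 20% in these data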;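 note: 0% = DMSO wells and 100% = biotin wells as full block of FRET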
#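 Test system: GST-NR2E3 and biotin-RetCOR proteins | Quantity: 1.35 nM GST-tagged NR2E3 final | Medium: Tris pH 7.5 | Also added: 7 nM biotin-RetCOR | Dosing: Compound at 4.8 µM, single dose | Timing: 5 h at 4 °C | Detection: Time-resolved FRET | Read-out basis: Percent inhibition | Benchmarks: Biotin wells as high control, 0.6% DMSO wells as low control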
# NR2E3 ag-2: NR2E3 agonists in two-hybrid cells, primary screen, cell-based, luminescence, CHO-S, Gal4-NCOR/VP16-NR2E3. Photoreceptor-specific nuclear receptor (Homo sapiens), Q9Y5X4. inhibition of corepressor binding, % at 3.98 µM. AID 602229, 2012. 360,000 tested, 0.35% active. luciferase;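 active = inhibition above the mean of all tested compounds plus 3 SD, cut at about 70% in these data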;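 note: 0% = DMSO with NR2E3 transfected cells and 100% = cells lacking NR2E3 construct; higher means lower luciferase signal from less NR2E3 corepressor binding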
# Neddylation inh: inhibitors of cullin neddylation, primary screen, biochemical, TR-FRET, uHTS, NAE and Ubc12; calls only at 25 µM; NEDD8-conjugating enzyme Ubc12 (Homo sapiens) + NEDD8-activating enzyme E1 regulatory …; 360,000 tested, 0.58% active; in the data active = inhibition above about 36%
# Rev-erbA mod: modulators of Rev-erb alpha DNA binding, primary screen, biochemical, FITC-DNA, fluorescence polarization, uHTS; activity, % at 10 µM; AID 1259318, 2017; 370,000 tested, 0.79% active; Rev-erbα–FITC-DNA binding, 90 min; Nuclear receptor subfamily 1 group D member 1 (Homo sapiens), P20393;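 active = activity above about 14%, limit read from the data; passing the limit was not always enough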;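 note: 0% = DMSO wells with 35 nM protein and 100% = DMSO wells with 750 nM protein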
# Target sequence (P20393 whole entry, looked up): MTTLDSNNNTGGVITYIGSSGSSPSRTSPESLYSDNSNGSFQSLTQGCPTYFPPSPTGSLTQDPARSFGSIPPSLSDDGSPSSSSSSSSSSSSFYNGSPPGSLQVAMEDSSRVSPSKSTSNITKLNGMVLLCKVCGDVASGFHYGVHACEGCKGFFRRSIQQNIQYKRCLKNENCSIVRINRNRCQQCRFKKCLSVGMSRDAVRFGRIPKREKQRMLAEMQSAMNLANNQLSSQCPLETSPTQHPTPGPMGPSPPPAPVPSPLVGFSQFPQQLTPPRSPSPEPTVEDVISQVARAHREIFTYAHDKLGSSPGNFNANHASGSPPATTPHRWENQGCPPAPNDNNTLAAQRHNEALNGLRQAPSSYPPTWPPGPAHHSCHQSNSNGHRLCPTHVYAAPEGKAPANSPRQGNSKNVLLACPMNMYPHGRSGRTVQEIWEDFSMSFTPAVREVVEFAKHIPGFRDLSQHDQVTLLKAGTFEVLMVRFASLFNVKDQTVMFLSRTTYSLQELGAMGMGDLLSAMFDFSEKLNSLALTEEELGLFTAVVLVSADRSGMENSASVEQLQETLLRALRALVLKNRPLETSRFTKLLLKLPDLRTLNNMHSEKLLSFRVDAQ
# PG9 binder: binders of HIV-1 gp120 antibody PG9, primary screen, biochemical, TR-FRET; TR-FRET gp120-PG9 antibody binding; HIV-1 gp120 / PG9 antibody interaction; AID 624416, 2012; inhibition, % at 6.7 µM; 360,000 tested, 0.43% active; in the data active = inhibition above about 8.5%
# Rev-erbA confirm: modulators of Rev-erb alpha DNA binding, confirmation, biochemical, FITC-DNA, fluorescence polarization, single point; shares compounds with Rev-erbA mod; 90 min; activation, % at 25 µM; 3,000 tested, 61% active;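 active = activation at or above a set limit, or at least 3 SD above the negative control mean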;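 note: 0% = 35 nM protein with DMSO and 100% = 750 nM protein high control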
# RORg counter: modulation of RORgamma DNA binding, dose response, counter-screen for Rev-erb alpha modulator project, biochemical, fluorescence polarization, FITC-DNA; shares compounds with Rev-erbA mod; purified RORgamma protein-FITC-DNA binding; IC50, µM; 910 tested, 8% active;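 active = Compounds whose fitted half-maximal concentration for disrupting protein-DNA binding is below 10 micromolar; the record names Rev-erb in its text, so the target is in doubt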
# The depositor's hits bear a star; i = inactive; · = no result given.
SMILES,NR2E3 ag-1,NR2E3 ag-2,Neddylation inh,Rev-erbA mod,PG9 binder,Rev-erbA confirm,others
O=C(Nc1nc2ccc(Cl)cc2s1)c1cccc(N2C(=O)CCC2=O)c1,-5,-56,i,43*,1,7,
CCOc1ccc(-c2nc(CSCC(=O)NC3CCC3)c(C)o2)cc1,·,·,·,-2,·,·,
Cc1nn2c(N3CCOCC3)cc(C(C)(C)C)nc2c1-c1ccc(Cl)cc1,·,10,i,30*,0,-5,
Cc1nn(-c2ccccc2)c(Cl)c1/C=C(/CC(=O)O)c1nc2ccccc2s1,·,18,i,-2,0,·,
O=C(Nc1ccc(Cl)c(C(F)(F)F)c1)C1Cc2c(-c3ccc4c(c3)OCO4)ccnc2O1 (stereo not given),·,6,i,0,-1,·,
Cc1nc(SCC(=O)N(C)c2ccccc2)[nH]c(=O)c1C,·,·,·,-6,·,·,
CCCNC(=O)c1cc(-c2ccccc2)c(N2CCCCC2)s1,3,-22,i,93*,3,27*,
CC(C)=CC(=O)O[C@@H]1Cc2c(ccc3ccc(=O)oc23)OC1(C)C,·,-26,·,26*,0,23*,
COc1ccc(-c2cc(C(=O)Nc3cccnc3Cl)no2)cc1OC,2,1,i,39*,0,35*,RORg counter=>40
COc1ccc(NC(=O)CSc2nc(N)c(C#N)cc2C#N)cc1,5,6,i,61*,2,65*,RORg counter=>40
Cc1ccc2nc(-c3cccc(Br)c3)cc(C(=O)NCC3CCCO3)c2c1 (stereo not given),1,-14,i,24*,-3,9,
O=C1COc2ccc(C(=O)COC(=O)c3c(F)cccc3Cl)cc2N1,-4,-20,i,16*,2,8,
O=C(COC(=O)c1ccc2ccccc2c1O)Nc1ccccc1,·,-12,i,59*,1,28*,
Cc1ccc(-c2cc(C(=O)NN=Cc3cccc(OCc4ccccc4)c3)[nH]n2)cc1C,·,·,·,-4,·,·,
CC(=O)NCC(=O)NC1CCCc2c1cnn2-c1ccc(C(C)(C)C)cc1 (stereo not given),0,12,i,6,1,·,
CCOC(=O)c1cnc2cc(-c3ccc(Cl)cc3)nn2c1N,5,-30,i,20*,1,0,
NS(=O)(=O)c1ccc(CCNC(=O)c2ccc(Cl)s2)cc1,-2,-10,i,3,2,·,
Cc1nonc1NC(=O)CSc1nc2cc(Cl)ccc2c2c1CCCC2,1,9,i,173*,·,132*,
Cc1cccc(NC(=O)Nc2cnccn2)c1C,3,-10,i,18*,1,-2,
O=c1c2ccc(F)cc2nc2sc(Nc3ccc4c(c3)CCC4)nn12,·,·,·,74*,·,2,
O=S(=O)([N-]c1nc2ccccc2nc1-n1cc[n+](Cc2ccccc2)c1)c1ccc(Br)cc1,0,5,i,67*,-1,46*,RORg counter=5*
CCOc1cc(C(=O)NCc2ccccc2)ccc1OCC(=O)N1CCOCC1,4,20,i,-5,-2,·,
CCN=C1NC(c2cccc(Cl)c2)C(C(=O)OC)=C(C)N1Cc1ccccc1C(F)(F)F (stereo not given),·,·,·,4,0,·,
CCCN1C(=O)c2cccc3c(N4CCCCC4)ccc(c23)C1=O,-1,-46,i,96*,0,97*,RORg counter=>40
CCc1nnc(NC(=O)CSc2nc(-c3ccc(F)cc3)cc(-c3ccccc3)c2C#N)s1,·,12,i,38*,0,16,
SMILES,NR2E3 ag-1,NR2E3 ag-2,Neddylation inh,Rev-erbA mod,PG9 binder,Rev-erbA confirm,others
O=C(Nc1ccc2oc(-c3ccc(F)cc3)nc2c1)c1ccccc1F,-6,-13,i,41*,6,25*,
Cc1ccc(C(=O)Nc2ccc(C(F)(F)F)n(C)c2=O)cc1,3,-66,i,28*,3,3,
CN(Cc1nc2ccccc2c(=O)[nH]1)C(=O)c1cc(-c2ccc(Br)cc2)nc2ccccc12,·,-21,i,36*,1,23*,
COc1ccc(S(=O)(=O)N(C)C)cc1NC(=O)CSC(C)C(=O)Nc1cc(C)on1 (stereo not given),2,-8,i,1,-3,·,
COC(=O)Cn1nc(-c2ccccc2)c2cccc(C(F)(F)F)c21,·,·,·,0,·,·,
O=C(NCc1ccccc1)c1cc(C2COCCN2C(=O)c2ccc3c(c2)CCO3)on1 (stereo not given),·,-1,i,-2,2,·,
Cc1ccc(F)cc1C(=O)N1CCCC(c2cc(C(=O)NCc3ccc(F)cc3)no2)C1 (stereo not given),·,19,i,-2,-1,·,
Cc1ccc2nc(-c3ccc(NC(=O)CN4C(=O)NC(C)(c5ccc(OC(F)F)cc5)C4=O)cc3)sc2c1 (stereo not given),0,-131,i,24*,4,8,
CC(=O)c1cc(NC(=O)c2cccc(C(F)(F)F)c2)c(=O)oc1/C=C/N(C)C,-1,-2,i,20*,-1,14,
Cc1nc(N2CCN(c3ccccn3)CC2)c2c(C)c(C(=O)N3CCN(c4ccc(F)cc4)CC3)sc2n1,3,-3,i,20*,-1,7,
COc1ccc(CNC(=O)c2c(O)c3cc(OC)c(OC)cc3[nH]c2=O)cc1OC,·,4,i,12,1,·,
CC(C)CC1O[C@@H](C)[C@@H]2CN3CCc4c([nH]c5ccccc45)[C@@H]3C[C@@H]2N1C (stereo not given in full),·,·,·,-2,-4,·,
O=C(CN1C(=O)CCSc2ccccc21)Nc1ccc(F)cc1F,·,·,·,-7,·,·,
O=C(CN1CCC(C(=O)c2ccc(F)cc2)CC1)Nc1ccccc1Cl,0,4,i,1,-3,·,
CCCCC(C(=O)NC1CCCC1)N(Cc1ccccc1)C(=O)c1snc(C(N)=O)c1N (stereo not given),5,-9,i,22*,-1,-1,
COc1ccccc1CCn1cnc(Cc2ccccc2)c1C(C)C,·,2,i,-3,2,·,
COc1ccccc1-c1cc(C(=O)Nc2cccnc2Cl)no1,1,17,·,3,-2,·,
CCc1cc(=O)oc2c(C)c(OCC(=O)NCc3ccccn3)ccc12,-1,12,·,30*,0,23*,
COC(=O)C1=C(C)N(Cc2ccc(C(F)(F)F)cc2)C(=NCc2ccc(C(F)(F)F)cc2)NC1c1cccc(C(F)(F)F)c1 (stereo not given),·,·,·,1,-2,·,
